# From ChEMBL document CHEMBL4689842, “EUbOPEN Chemogenomics Library wave 1” (2021)
# System: U2OS
# Assay: Multiplex assay against U2OS
# Format: toxicity, cell-based
# Conditions: human
# Method in brief: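 Hoechst33342, BioTracker Green Microtubule Cytoskeleton Dye, MitoTracker Red and Annexin V Alexa Fluor 680 were added to live cells at seeding, and imaging on a CQ1 microscope at 37°C and 5% CO2 followed compound addition. Gating by CellPathfinder machine learning separated cells into Hoechst high-intensity objects or normal cells, then normal cells into healthy, pyknosed or fragmented nuclei, then pyknosed cells into mitotic or apoptotic. Per cents of healthy-nucleus cells are reported for the tubulin, mitochondrial-mass and membrane-permeability phenotypes.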
# [1] = 12 h, 1 µM, compound concentration 1 uM, replicate 1
# [2] = 12 h, 1 µM, compound concentration 1 uM, replicate 2
# [3] = 12 h, 10 µM, compound concentration 10 uM, replicate 1
# [4] = 12 h, 10 µM, compound concentration 10 uM, replicate 2
# [5] = 24 h, 1 µM, compound concentration 1 uM, replicate 1
# [6] = 24 h, 1 µM, compound concentration 1 uM, replicate 2
# [7] = 24 h, 10 µM, compound concentration 10 uM, replicate 1
# [8] = 24 h, 10 µM, compound concentration 10 uM, replicate 2
# [9] = 48 h, 1 µM, compound concentration 1 uM, replicate 1
# [10] = 48 h, 1 µM, compound concentration 1 uM, replicate 2
# [11] = 48 h, 10 µM, compound concentration 10 uM, replicate 1
# [12] = 48 h, 10 µM, compound concentration 10 uM, replicate 2
smiles,measurement,setting,value
C=CC(=O)Nc1cc(-n2c(=O)ccc3cnc4ccc(-c5ccc(NS(C)(=O)=O)cc5)cc4c32)ccc1C,Population Apoptotic (%),[1],35%
same,Population Fragmented Nuclei (%),[1],6%
same,Population Healthy Nuclei (%),[1],80%
same,Population Hoechst High Intensity Objects (%),[1],3%
same,Population Membrane Permeable-Phenotype (%),[1],7%
same,Population Mitochondria Different-Phenotype (%),[1],4%
same,Population Mitotic Cells (%),[1],65%
same,Population Normal (%),[1],96%
same,Population Pyknosed Nuclei (%),[1],12%
same,Population Tubulin-Different-Phenotype (%),[1],6%
same,Total Cell Count,[1],164
same,Population Apoptotic (%),[2],33%
same,Population Fragmented Nuclei (%),[2],10%
same,Population Healthy Nuclei (%),[2],77%
same,Population Hoechst High Intensity Objects (%),[2],7%
same,Population Membrane Permeable-Phenotype (%),[2],0%
same,Population Mitochondria Different-Phenotype (%),[2],10%
same,Population Mitotic Cells (%),[2],66%
same,Population Normal (%),[2],92%
same,Population Tubulin-Different-Phenotype (%),[2],10%
same,Total Cell Count,[2],53
same,Population Apoptotic (%),[3],30%
same,Population Fragmented Nuclei (%),[3],19%
same,Population Healthy Nuclei (%),[3],66%
same,Population Hoechst High Intensity Objects (%),[3],7%
same,Population Membrane Permeable-Phenotype (%),[3],10%
same,Population Mitochondria Different-Phenotype (%),[3],26%
same,Population Mitotic Cells (%),[3],69%
same,Population Normal (%),[3],92%
same,Population Pyknosed Nuclei (%),[3],14%
same,Population Tubulin-Different-Phenotype (%),[3],29%
same,Total Cell Count,[3],173
same,Population Apoptotic (%),[4],76%
same,Population Fragmented Nuclei (%),[4],8%
same,Population Healthy Nuclei (%),[4],54%
same,Population Hoechst High Intensity Objects (%),[4],9%
same,Population Membrane Permeable-Phenotype (%),[4],12%
same,Population Mitochondria Different-Phenotype (%),[4],56%
same,Population Mitotic Cells (%),[4],23%
same,Population Normal (%),[4],90%
same,Population Pyknosed Nuclei (%),[4],36%
same,Population Tubulin-Different-Phenotype (%),[4],52%
same,Total Cell Count,[4],51
same,Population Apoptotic (%),[5],28%
same,Population Fragmented Nuclei (%),[5],6%
same,Population Healthy Nuclei (%),[5],86%
same,Population Hoechst High Intensity Objects (%),[5],4%
same,Population Membrane Permeable-Phenotype (%),[5],4%
same,Population Mitochondria Different-Phenotype (%),[5],8%
same,Population Mitotic Cells (%),[5],71%
same,Population Normal (%),[5],95%
same,Population Pyknosed Nuclei (%),[5],6%
same,Population Tubulin-Different-Phenotype (%),[5],12%
same,Total Cell Count,[5],216
same,Population Apoptotic (%),[6],55%
same,Population Fragmented Nuclei (%),[6],11%
same,Population Healthy Nuclei (%),[6],76%
same,Population Hoechst High Intensity Objects (%),[6],2%
same,Population Membrane Permeable-Phenotype (%),[6],3%
same,Population Mitochondria Different-Phenotype (%),[6],15%
same,Population Mitotic Cells (%),[6],44%
same,Population Normal (%),[6],97%
same,Population Pyknosed Nuclei (%),[6],11%
same,Population Tubulin-Different-Phenotype (%),[6],22%
same,Total Cell Count,[6],79
same,Population Apoptotic (%),[7],53%
same,Population Fragmented Nuclei (%),[7],17%
same,Population Healthy Nuclei (%),[7],69%
same,Population Hoechst High Intensity Objects (%),[7],3%
same,Population Membrane Permeable-Phenotype (%),[7],8%
same,Population Mitochondria Different-Phenotype (%),[7],17%
same,Population Mitotic Cells (%),[7],46%
same,Population Normal (%),[7],96%
same,Population Pyknosed Nuclei (%),[7],13%
same,Population Tubulin-Different-Phenotype (%),[7],15%
same,Total Cell Count,[7],202
same,Population Apoptotic (%),[8],84%
same,Population Fragmented Nuclei (%),[8],21%
same,Population Healthy Nuclei (%),[8],32%
same,Population Hoechst High Intensity Objects (%),[8],5%
same,Population Membrane Permeable-Phenotype (%),[8],22%
same,Population Mitochondria Different-Phenotype (%),[8],50%
same,Population Mitotic Cells (%),[8],15%
same,Population Normal (%),[8],94%
same,Population Pyknosed Nuclei (%),[8],46%
same,Population Tubulin-Different-Phenotype (%),[8],33%
same,Total Cell Count,[8],59
same,Population Apoptotic (%),[9],25%
same,Population Fragmented Nuclei (%),[9],5%
same,Population Healthy Nuclei (%),[9],87%
same,Population Hoechst High Intensity Objects (%),[9],2%
same,Population Membrane Permeable-Phenotype (%),[9],1%
same,Population Mitochondria Different-Phenotype (%),[9],14%
same,Population Mitotic Cells (%),[9],74%
same,Population Normal (%),[9],97%
same,Population Pyknosed Nuclei (%),[9],7%
same,Population Tubulin-Different-Phenotype (%),[9],14%
same,Total Cell Count,[9],360
same,Population Apoptotic (%),[10],9%
same,Population Fragmented Nuclei (%),[10],9%
same,Population Healthy Nuclei (%),[10],81%
same,Population Hoechst High Intensity Objects (%),[10],3%
same,Population Membrane Permeable-Phenotype (%),[10],0%
same,Population Mitochondria Different-Phenotype (%),[10],12%
same,Population Mitotic Cells (%),[10],90%
same,Population Normal (%),[10],96%
same,Population Pyknosed Nuclei (%),[10],9%
same,Population Tubulin-Different-Phenotype (%),[10],20%
same,Total Cell Count,[10],115
same,Population Apoptotic (%),[11],77%
same,Population Fragmented Nuclei (%),[11],15%
same,Population Healthy Nuclei (%),[11],72%
same,Population Hoechst High Intensity Objects (%),[11],4%
same,Population Membrane Permeable-Phenotype (%),[11],10%
same,Population Mitochondria Different-Phenotype (%),[11],19%
same,Population Mitotic Cells (%),[11],22%
same,Population Normal (%),[11],95%
same,Population Pyknosed Nuclei (%),[11],12%
same,Population Tubulin-Different-Phenotype (%),[11],9%
same,Total Cell Count,[11],257
same,Population Apoptotic (%),[12],95%
same,Population Fragmented Nuclei (%),[12],19%
same,Population Healthy Nuclei (%),[12],35%
same,Population Hoechst High Intensity Objects (%),[12],5%
same,Population Membrane Permeable-Phenotype (%),[12],22%
same,Population Mitochondria Different-Phenotype (%),[12],33%
same,Population Mitotic Cells (%),[12],4%
same,Population Normal (%),[12],94%
same,Population Pyknosed Nuclei (%),[12],45%
same,Population Tubulin-Different-Phenotype (%),[12],33%
same,Total Cell Count,[12],54
